Data reported in ChEMBL document CHEMBL1140036, “Novel glucagon receptor antagonists with improved selectivity over the glucose-dependent insulinotropic polypeptide receptor” (J Med Chem, 2008).
pIC50: −log10 of the molar value. The source made the active and inactive calls. The rule behind the calls is not given here.

Columns and labels:
[1] = target: T1, Gastric inhibitory polypeptide receptor (Homo sapiens, UniProt P48546); assay: Binding affinity to human cloned GIPR expressed in BHK cells; type: cell-based
T1 sequence (P48546 whole entry): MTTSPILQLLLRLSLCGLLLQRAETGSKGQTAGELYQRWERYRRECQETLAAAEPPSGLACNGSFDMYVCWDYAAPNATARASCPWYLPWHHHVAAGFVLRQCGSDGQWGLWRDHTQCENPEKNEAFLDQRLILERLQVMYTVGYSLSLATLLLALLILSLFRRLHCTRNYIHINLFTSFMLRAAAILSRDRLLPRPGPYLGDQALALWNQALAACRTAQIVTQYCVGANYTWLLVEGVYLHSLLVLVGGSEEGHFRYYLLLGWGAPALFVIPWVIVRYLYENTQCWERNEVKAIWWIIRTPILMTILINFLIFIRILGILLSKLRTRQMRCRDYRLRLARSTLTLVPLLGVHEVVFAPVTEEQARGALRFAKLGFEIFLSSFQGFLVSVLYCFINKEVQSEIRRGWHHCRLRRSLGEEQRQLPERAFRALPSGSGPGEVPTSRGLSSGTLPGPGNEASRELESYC
How it was run: (§1)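 Competitive binding on purified plasma membranes from BHK cells expressing the cloned human receptor (glucagon, GIP or GLP-1 receptor). The glucagon receptor protocol follows earlier published work, and the GIP and GLP-1 assays were done the same way.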

[2] = target: Glucagon-like peptide 1 receptor (Homo sapiens, UniProt P43220); assay: Binding affinity to human cloned GLP1R expressed in BHK cells; type: cell-based; how it was run: as §1
Sequence of Glucagon-like peptide 1 receptor (P43220 whole entry): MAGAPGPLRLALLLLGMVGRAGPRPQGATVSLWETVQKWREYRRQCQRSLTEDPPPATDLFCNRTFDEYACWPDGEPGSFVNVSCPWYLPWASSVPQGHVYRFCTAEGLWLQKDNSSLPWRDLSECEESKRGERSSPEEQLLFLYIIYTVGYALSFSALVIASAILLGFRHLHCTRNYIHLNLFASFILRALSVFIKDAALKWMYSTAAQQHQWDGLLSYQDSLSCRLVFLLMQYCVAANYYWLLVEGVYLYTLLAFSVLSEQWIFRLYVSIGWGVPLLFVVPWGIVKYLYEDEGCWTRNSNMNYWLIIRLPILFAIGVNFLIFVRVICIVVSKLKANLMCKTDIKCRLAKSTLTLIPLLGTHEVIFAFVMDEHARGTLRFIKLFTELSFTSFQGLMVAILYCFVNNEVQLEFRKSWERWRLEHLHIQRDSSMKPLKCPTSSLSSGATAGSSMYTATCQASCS

Glucagon receptor [3] = target: Glucagon receptor (Homo sapiens, UniProt P47871); assay: Binding affinity to human cloned GluR expressed in BHK cells; type: cell-based; how it was run: as §1
Sequence of Glucagon receptor (Homo sapiens, UniProt P47871) (P47871 whole entry): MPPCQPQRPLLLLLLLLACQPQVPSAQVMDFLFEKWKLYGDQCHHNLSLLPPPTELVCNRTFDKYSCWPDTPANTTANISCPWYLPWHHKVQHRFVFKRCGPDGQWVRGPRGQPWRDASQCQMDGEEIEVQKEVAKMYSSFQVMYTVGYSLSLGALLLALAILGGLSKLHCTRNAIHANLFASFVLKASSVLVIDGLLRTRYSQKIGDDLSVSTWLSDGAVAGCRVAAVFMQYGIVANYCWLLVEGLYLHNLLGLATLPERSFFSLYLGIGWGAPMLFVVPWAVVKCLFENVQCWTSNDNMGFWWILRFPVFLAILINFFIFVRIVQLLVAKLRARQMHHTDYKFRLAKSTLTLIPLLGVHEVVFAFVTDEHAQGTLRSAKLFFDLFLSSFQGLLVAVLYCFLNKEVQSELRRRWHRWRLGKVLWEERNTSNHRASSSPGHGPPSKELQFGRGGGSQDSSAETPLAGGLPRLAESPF

[4] = Half life in Sprague-Dawley rat at 2 mg/kg, iv; type: ADME, organism-based; design: dose 2 mg/kg, route intravenous; conditions: in vivo
How it was run: (§2)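 Fasted male Sprague-Dawley rats (~200 g) were given 2 mg/kg iv or 4 mg/kg po. Vehicle: 5% ethanol, 20% propylene glycol, 10% hydroxypropyl-β-cyclodextrin in phosphate buffer pH 7.5-8.0. EDTA blood was taken by heart puncture under CO2 at 5-360 min (iv) or 15-360 min (po). Plasma was analysed by HTLC-MS/MS, with noncompartmental PK analysis.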

[5] = Oral bioavailability in Sprague-Dawley rat at 4 mg/kg; type: ADME, organism-based; conditions: in vivo; how it was run: as §2
Pancreas = assay: Inhibition of GIP-stimulated insulin secretion in rat pancreas; type: functional, tissue-based
How it was run: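 Isolated perfused rat pancreas: 80 mg/dL glucose at 1-4 min, then 160 mg/dL glucose with compound at 5-50 min, and 500 pM GIP infused at 15-34 min. Portal outflow was collected each minute and insulin measured by radioimmunoassay; n = 4 per group.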

Glucagon receptor [6] = target: Glucagon receptor (Rattus norvegicus, UniProt P30082); assay: Binding affinity to GlucR in rat liver membrane; type: cell membranes
Sequence of Glucagon receptor (Rattus norvegicus, UniProt P30082) (P30082 whole entry): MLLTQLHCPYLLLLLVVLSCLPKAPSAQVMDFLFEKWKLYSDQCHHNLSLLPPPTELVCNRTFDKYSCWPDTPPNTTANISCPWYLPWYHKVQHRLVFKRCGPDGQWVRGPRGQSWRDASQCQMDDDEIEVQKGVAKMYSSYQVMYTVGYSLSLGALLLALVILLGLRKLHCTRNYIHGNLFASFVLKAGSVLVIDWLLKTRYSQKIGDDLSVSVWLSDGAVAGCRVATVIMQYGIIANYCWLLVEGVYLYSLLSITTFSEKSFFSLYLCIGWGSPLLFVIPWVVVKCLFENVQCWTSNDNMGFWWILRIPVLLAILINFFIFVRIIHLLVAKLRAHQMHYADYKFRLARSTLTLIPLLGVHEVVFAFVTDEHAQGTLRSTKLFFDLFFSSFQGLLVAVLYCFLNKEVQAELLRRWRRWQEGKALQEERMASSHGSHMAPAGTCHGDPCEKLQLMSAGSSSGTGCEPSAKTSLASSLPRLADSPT
How it was run: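 Competitive binding on isolated rat liver membrane preparations, run by the same protocol as the human glucagon receptor binding assay.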

[7] = target: T2, Gastric inhibitory polypeptide receptor (Rattus norvegicus, UniProt P43219); assay: Binding affinity to GIPR in rat liver membrane; type: cell membranes
T2 sequence (P43219 whole entry): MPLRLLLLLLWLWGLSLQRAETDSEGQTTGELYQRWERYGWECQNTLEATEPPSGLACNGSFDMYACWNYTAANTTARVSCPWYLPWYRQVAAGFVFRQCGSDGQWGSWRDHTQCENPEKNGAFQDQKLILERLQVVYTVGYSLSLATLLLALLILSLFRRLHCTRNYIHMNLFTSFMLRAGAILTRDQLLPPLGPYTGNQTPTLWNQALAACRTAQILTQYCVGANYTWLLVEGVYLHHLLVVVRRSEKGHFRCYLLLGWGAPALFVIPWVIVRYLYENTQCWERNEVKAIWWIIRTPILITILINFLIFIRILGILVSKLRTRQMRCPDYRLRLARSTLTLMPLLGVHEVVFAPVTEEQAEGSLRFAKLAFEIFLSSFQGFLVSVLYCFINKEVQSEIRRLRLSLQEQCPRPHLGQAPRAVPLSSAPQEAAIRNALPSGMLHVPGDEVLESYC

Rattus norvegicus = assay: Inhibition of glucagon-stimulated increase in blood glucose levels in iv dosed Sprague-Dawley rat administered 5 mins before glucagon challenge; type: functional
How it was run: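 Nonfasted male Sprague-Dawley rats (200 g) were anaesthetized with sc fentanyl/fluanisone plus midazolam. Compound was given via jugular catheter at 0, 3 or 10 mg/kg, followed 5 min later by iv glucagon 3 µg/kg. Tail-tip blood glucose was sampled at 25 and 5 min before compound and 10 min after glucagon. Response = 10-min value minus mean basal.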

Hepatocyte [8] = assay: Inhibition of adrenaline-stimulated glycogenolysis in rat hepatocytes up to 25 uM; type: functional, cell-based
How it was run: (§3)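 Glycogen-loaded cultured primary rat hepatocytes, either unstimulated (basal) or adrenaline-stimulated, in medium with 0.1% HSA. Compounds were tested at concentrations up to 25 µM, and glycogenolysis was read as glucose release.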

Mus musculus = assay: Reduction of hyperglycemia in leptin-deficient obese type-2 diabetes ob/ob mouse model at 100 mg/kg, po after 6 hrs; type: functional, organism-based; design: dose 100 mg/kg
How it was run: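 Male ob/ob mice (11-13 weeks), selected for highest blood glucose and randomized to matched groups. Dosed 0 or 100 mg/kg by oral gavage in the morning, with food withheld for 6 h. Blood glucose was measured ~1/2 h predose and at 2, 4, 6 and 24 h, expressed as change from baseline.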

Hepatocyte [9] = assay: Inhibition of basal glycogenolysis in rat hepatocytes up to 25 uM; type: functional, cell-based; how it was run: as §3
Hepatocyte [10] = assay: Inhibition of glucagon-stimulated glycogenolysis in rat hepatocytes; type: functional, cell-based
How it was run: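 Isolated, cultured primary rat hepatocytes were loaded with glycogen and stimulated with 0.5 nM glucagon plus increasing compound concentrations in medium containing 0.1% HSA. Glucose released into the medium was measured after 60 min, and IC50 was derived.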

BHK = assay: Selectivity ratio of IC50 for human cloned GluR to IC50 for human cloned GLP1R expressed in BHK cells; type: cell-based
Hepatocyte [11] = assay: Increase in lactate production in rat hepatocytes; type: functional, cell-based

SMILES	pIC50 [1]	pIC50 [2]	pIC50 (Glucagon receptor [3])	further results
O=C(NC[C@H](O)C(=O)O)c1ccc(CN(C(=O)Nc2cc(Cl)cc(Cl)c2)c2ccc(C3=CCCCC3)cc2)cc1	6.35	5.03	7.29	–
CSc1cccc(NC(=O)N(Cc2ccc(C(=O)NC[C@@H](O)C(=O)O)cc2)c2ccc(C3CCCCC3)cc2)c1	6.39	–	8.05	half-life [4]: 43 min; bioavailability [5]: 8%
O=C(NC[C@@H](O)C(=O)O)c1ccc(CN(C(=O)Nc2cccc(Cl)c2)c2ccc(C3=CCCCC3)cc2)cc1	6.39	–	7.85	–
O=C(NC[C@@H](O)C(=O)O)c1ccc(CN(C(=O)Nc2ccccc2)c2ccc(C3=CCCCC3)cc2)cc1	5.86	–	6.78	–
O=C(NC[C@@H](O)C(=O)O)c1ccc(CN(C(=O)Nc2cc(Cl)cc(Cl)c2)c2ccc(C3=CCCCC3)cc2)cc1	6.44	4.77	8.41	Activity (Rattus norvegicus): Dose-dependent effect; minimal effective dose (Rattus norvegicus; read-out: MED): 3 mg/kg; half-life [4]: 53 min; Activity (Hepatocyte [8]): inactive; Activity (Mus musculus): Active; pIC50 (Glucagon receptor [6]): 7.37; Activity (Hepatocyte [9]): inactive; pIC50 (Hepatocyte [10]): 6.70; bioavailability [5]: 32%; Ratio IC50 (BHK): 4300; Activity (Hepatocyte [11]): Active; pIC50 [7]: 6.30
CS(=O)(=O)c1cc(NC(=O)N(Cc2ccc(C(=O)NC[C@@H](O)C(=O)O)cc2)c2ccc(C3=CCCCC3)cc2)ccc1OC(F)(F)F	6.30	–	8.30	half-life [4]: 55 min; bioavailability [5]: 10%
O=C(NC[C@@H](O)C(=O)O)c1ccc(CN(C(=O)Nc2cc(Br)cc(C(F)(F)F)c2)c2ccc(C3=CCCCC3)cc2)cc1	6.42	–	8.15	half-life [4]: 46 min; bioavailability [5]: 14%
CO[C@H](CNC(=O)c1ccc(CN(C(=O)Nc2cc(Cl)cc(Cl)c2)c2ccc(C3=CCCCC3)cc2)cc1)C(=O)O	5.52	4.66	6.16	–
COc1cc(NC(=O)N(Cc2ccc(C(=O)NC[C@@H](O)C(=O)O)cc2)c2ccc(C3=CCCCC3)cc2)cc(C(F)(F)F)c1	6.55	–	7.85	half-life [4]: 53 min; bioavailability [5]: 7%
CC(C)(C)[C@H]1CC[C@H](N(Cc2ccc(C(=O)NC[C@H](O)C(=O)O)cc2)C(=O)Nc2cc(C(F)(F)F)cc(C(F)(F)F)c2)CC1	6.43	5.31	7.09	–
N#Cc1ccc(NC(=O)N(Cc2ccc(C(=O)NC[C@@H](O)C(=O)O)cc2)c2ccc(C3CCCCC3)cc2)cc1C(F)(F)F	6.70	–	8.05	–
O=C(NCC(O)C(=O)O)c1ccc(CN(C(=O)Nc2cc(Cl)cc(Cl)c2)c2ccc(C3=CCCCC3)cc2)cc1 (racemic)	6.15	–	7.85	–
CC(C)(C)c1ccc(N(Cc2ccc(C(=O)NCC(O)C(=O)O)cc2)C(=O)Nc2ccc(OC(F)(F)F)cc2)cc1 (racemic)	6.50	–	7.26	–

More lines, main results first:

pIC50 [1]	pIC50 [2]	pIC50 (Glucagon receptor [3])	SMILES	further results
6.66	–	7.57	Cc1cc(C)cc(NC(=O)N(Cc2ccc(C(=O)NC[C@@H](O)C(=O)O)cc2)[C@H]2CC[C@H](C(C)(C)C)CC2)c1	–
7.03	–	8.40	O=C(NC[C@@H](O)C(=O)O)c1ccc(CN(C(=O)Nc2cc(Cl)cc(Cl)c2)c2ccc(C3CCCCC3)cc2)cc1	–
7.08	–	8.22	O=C(NC[C@@H](O)C(=O)O)c1ccc(CN(C(=O)Nc2ccc3c(c2)C(F)(F)OC(F)(F)O3)c2ccc(C3=CCCCC3)cc2)cc1	–
7.42	4.97	7.44	CC(C)(C)c1ccc(N(Cc2ccc(C(=O)NCCC(=O)O)cc2)C(=O)Nc2ccc(OC(F)(F)F)cc2)cc1	–
7.06	5.11	8.10	CC(C)(C)[C@H]1CC[C@H](N(Cc2ccc(C(=O)NC[C@@H](O)C(=O)O)cc2)C(=O)Nc2cc(C(F)(F)F)cc(C(F)(F)F)c2)CC1	half-life [4]: 41 min; bioavailability [5]: 11%
6.84	–	8.05	COc1cc(NC(=O)N(Cc2ccc(C(=O)NC[C@@H](O)C(=O)O)cc2)c2ccc(C3CCCCC3)cc2)cc(C(F)(F)F)c1	–
7.55	5.60	7.63	CC(C)(C)C1CCC(N(Cc2ccc(C(=O)NCCC(=O)O)cc2)C(=O)Nc2ccc(OC(F)(F)F)cc2)CC1 (stereo not given)	Activity (Pancreas): Active; pIC50 (Glucagon receptor [6]): 7.64; pIC50 [7]: 7.38
6.67	–	8.10	O=C(NC[C@@H](O)C(=O)O)c1ccc(CN(C(=O)Nc2cccc(Br)c2)c2ccc(C3CCCCC3)cc2)cc1	half-life [4]: 72 min; bioavailability [5]: 21%
7.92	–	8.22	O=C(NC[C@@H](O)C(=O)O)c1ccc(CN(C(=O)Nc2ccc(SC(F)(F)F)cc2)c2ccc(C3CCCCC3)cc2)cc1	–
7.03	–	7.80	CC(C)(C)[C@H]1CC[C@H](N(Cc2ccc(C(=O)NCCC(=O)O)cc2)C(=O)Nc2cc(C(F)(F)F)cc(C(F)(F)F)c2)CC1	–
7.01	–	8.00	Cc1cc(NC(=O)N(Cc2ccc(C(=O)NC[C@@H](O)C(=O)O)cc2)[C@H]2CC[C@H](C(C)(C)C)CC2)cc(C(F)(F)F)c1	–
7.13	–	7.74	CC(C)(C)c1cccc(NC(=O)N(Cc2ccc(C(=O)NC[C@@H](O)C(=O)O)cc2)c2ccc(C3CCCCC3)cc2)c1	–
7.19	5.30	7.92	O=C(O)CCNC(=O)c1ccc(CN(C(=O)Nc2cc(Cl)cc(Cl)c2)c2ccc(C3=CCCCC3)cc2)cc1	Activity (Hepatocyte [8]): inactive; Activity (Pancreas): Active; pIC50 (Glucagon receptor [6]): 7.44; Activity (Hepatocyte [9]): inactive; pIC50 (Hepatocyte [10]): 6.09; Ratio IC50 (BHK): 400; Activity (Hepatocyte [11]): Active; pIC50 [7]: 6.67
